Results on seven compounds are retold here after ChEMBL document CHEMBL1127859, “Selective inhibition of trypanosomal glyceraldehyde-3-phosphate dehydrogenase by protein structure-based design: toward new drugs for the treatment of sleeping sickness” (J Med Chem, 1994).

The target of experiment [1] is Glyceraldehyde-3-phosphate dehydrogenase (Homo sapiens, UniProt P04406). The experiment can be described thus: Tested for the inhibitory activity against Glycosomal glyceraldehyde 3-phosphate dehydrogenase (gGAPDH) of human erythrocyte.
A short description of experiment [2]: Tested for the inhibitory activity against Glycosomal glyceraldehyde 3-phosphate dehydrogenase (gGAPDH) of Trypanosoma brucei. The method, boiled down:
(§1)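 Recombinant glycosomal GAPDH overexpressed in E. coli and purified. Started with enzyme. Initial rates compared with a 5% DMSO control; NADH absorbance interference checked without enzyme. IC50 from ≥5 concentrations giving 5–80% inhibition.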

Experiment [3] in a line: Tested for the inhibitory activity against Glycosomal glyceraldehyde 3-phosphate dehydrogenase (gGAPDH) of Leishmania mexicana. A digest of the protocol: as §1
The nature of experiment [4]: Tested for the inhibitory activity against Glycosomal glyceraldehyd 3-phosphate dehydrogenase (gGAPDH) of Trypanosoma brucei. A digest of the protocol: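 Recombinant T. brucei gGAPDH expressed in E. coli. Reaction started with enzyme; NADH absorbance read. Activity from initial rates versus a DMSO-only control. IC50 from at least five inhibitor concentrations giving 5–80% inhibition.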

Molecules are shown by their SMILES.

Glyceraldehyde-3-phosphate dehydrogenase, sequence (P04406 whole entry): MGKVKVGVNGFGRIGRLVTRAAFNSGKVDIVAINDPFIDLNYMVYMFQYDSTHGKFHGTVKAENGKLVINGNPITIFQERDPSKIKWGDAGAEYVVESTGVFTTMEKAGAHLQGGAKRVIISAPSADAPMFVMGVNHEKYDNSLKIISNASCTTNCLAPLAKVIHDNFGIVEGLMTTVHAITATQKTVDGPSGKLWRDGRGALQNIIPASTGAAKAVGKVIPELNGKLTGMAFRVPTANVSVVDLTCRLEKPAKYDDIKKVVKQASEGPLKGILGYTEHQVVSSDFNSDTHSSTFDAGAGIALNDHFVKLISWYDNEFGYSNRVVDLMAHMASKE

Regarding `Nc1ncnc2c1nc(-c1ccccc1)n2[C@@H]1O[C@H](CO)[C@@H](O)[C@H]1O`, the IC50 in experiment [1] and in experiment [2] was 10 mM throughout.
Turning to `Nc1ncnc2c1ncn2[C@@H]1O[C@H](CO)[C@@H](O)[C@H]1NC(=O)c1ccccc1`, the values for the IC50 in experiment [1], in experiment [2] and in experiment [3] were > 10 mM, 6 mM and 3.3 mM, respectively.
The matching figures for `Nc1ncnc2c1ncn2[C@@H]1O[C@H](CO)[C@@H](O)[C@H]1NC(=O)c1cccs1`: > 10 mM, 5 mM and 2.4 mM.
For `COc1cccc(C(=O)N[C@@H]2[C@H](O)[C@@H](CO)O[C@H]2n2cnc3c(N)ncnc32)c1`, the half-inhibitory concentration (IC50) was > 10 mM in experiment [1], 2.2 mM in experiment [2] and 0.3 mM in experiment [3].
In the case of `Nc1ncnc2c1nc(-c1cccs1)n2[C@@H]1O[C@H](CO)C(O)[C@H]1O` (single isomer, unassigned), the IC50 worked out at 1.3 mM in experiment [1], 0.6 mM in experiment [4] and 0.5 mM in experiment [3].
On to `Cc1nc(N)c2ncn([C@@H]3O[C@H](CO)[C@@H](O)[C@H]3O)c2n1` [2-METHYLADENOSINE], for which the IC50 in experiment [1] was > 10 mM; in experiment [2], 8 mM; in experiment [3] it was 6 mM.
The matching figures for `Nc1ncnc2c1ncn2[C@@H]1O[C@H](CO)[C@@H](O)[C@H]1O` [ADENOSINE]: 35 mM, 100 mM and 50 mM.

One may read the IC50 as the concentration needed to halve the response being measured.
